Measured values taken from ChEMBL document CHEMBL3779860, “A Designed Tryptophan- and Lysine/Arginine-Rich Antimicrobial Peptide with Therapeutic Potential for Clinical Antibiotic-Resistant Candida albicans Vaginitis” (J Med Chem, 2016).
Activity calls are given as the source filed them. The calls are words filed in the database; no cut-off is given here.

Experiments:
[1] = tested on: Candida albicans; assay: Antimicrobial activity against antibiotic resistant Candida albicans clinical isolate 08030809 compound treated in PBS solution measured after 36 hrs by disc diffusion method; format: functional; conditions: isolate 08030809, 36 h
Outline: (§1)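 Salt-tolerance test: peptide at 2 mg/mL was prepared in sterile ddH2O, in 150 mM NaCl, or in PBS (150 mM NaCl, 2.7 mM KCl, 1.5 mM KH2PO4, 8 mM K2HPO4, pH 7.2). Anti-C. albicans activity was then assessed by inhibition zone on Sabouraud medium with 0.7% agar.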

[2] = tested on: Candida albicans; assay: Antimicrobial activity against antibiotic resistant Candida albicans clinical isolate 08032815 compound treated in PBS solution measured after 36 hrs by disc diffusion method; format: functional; conditions: isolate 08032815, 36 h; outline: as §1
[3] = tested on: Candida albicans; assay: Antimicrobial activity against antibiotic resistant Candida albicans clinical isolate 08032821 compound treated in double distilled water measured after 36 hrs by disc diffusion method; format: functional; conditions: isolate 08032821, 36 h; outline: as §1
[4] = tested on: HEK293; assay: Cytotoxicity against HEK293 cells assessed as cell viability at 0.39 to 100 ug/ml after 24 hrs by MTT assay; format: cell-based; conditions: human, hek293, 24 h
Outline: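 HEK293 seeded at 1 × 10^5 cells/mL in DMEM with 10% fetal calf serum and penicillin-streptomycin, 37 °C, 5% CO2. Cells exposed to sample for 24 h, then given MTT (5 mg/mL); formazan dissolved in DMSO and read at 570 nm. Done in triplicate.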

[5] = tested on: Candida albicans; assay: Antimicrobial activity against antibiotic resistant Candida albicans clinical isolate 08030809 after 16 hrs by broth dilution method; format: functional; conditions: isolate 08030809, 16 h
Outline: (§2)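 Broth microdilution in Sabouraud liquid medium. Samples are stocks in 0.9% NaCl, 10 µL added to 90 µL broth plus 100 µL of 2 × 10^5 CFU/mL yeast suspension. Incubated 16 h at 28°C, growth read by A600. MIC is the lowest concentration completely inhibiting growth; mean of three independent experiments.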

[6] = Hemolytic activity in human RBC after 30 mins; format: ADME, cell-based, Erythrocyte
Outline: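 Serial dilutions were incubated with human erythrocytes for 30 min at 37°C. Supernatant absorbance was read at 540 nm after centrifugation. Hemolysis is expressed as % of the 1% Triton X-100 lysis value, pooled from three independent experiments. The highest concentration tested was 320 µg/mL.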

[7] = tested on: Candida albicans; assay: Antimicrobial activity against Candida albicans ATCC 2002 assessed as inhibition of yeast growth after 16 hrs by broth dilution method; format: functional; conditions: ATCC 2002, 16 h; outline: as §2
[8] = tested on: Escherichia coli; assay: Antimicrobial activity against Escherichia coli ATCC 25922 assessed as inhibition of […] growth after 16 hrs by broth dilution method; format: functional; conditions: ATCC 25922, 16 h
Outline: (§3)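 Broth dilution in LB broth; 100 µL of 2 × 10^5 CFU/mL bacterial suspension plus 10 µL sample (stock series in 0.9% NaCl) in 90 µL broth, 37°C for 16 h. Growth read as A600; MIC is the lowest concentration completely inhibiting growth. Mean of three independent experiments run in duplicate.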

[9] = tested on: Staphylococcus aureus; assay: Antimicrobial activity against Staphylococcus aureus ATCC 2592 assessed as inhibition of […] growth after 16 hrs by broth dilution method; format: functional; conditions: ATCC 2592, 16 h; outline: as §3
[10] = tested on: Candida albicans; assay: Antimicrobial activity against antibiotic resistant Candida albicans clinical isolate 08030809 assessed as clone count at MIC after 6 hrs by colony counting assay (reference value: 14536 +/- 2467 CFU); format: functional
[11] = tested on: Candida albicans; assay: Antimicrobial activity against antibiotic resistant Candida albicans clinical isolate 08030809 assessed as clone count at 5 times MIC after 1 hr by colony counting assay (reference value: 228 +/- 23 CFU); format: functional
[12] = tested on: Candida albicans; assay: Antimicrobial activity against antibiotic resistant Candida albicans clinical isolate 08030809 assessed as clone count at 10 times MIC after 12 hrs by colony counting assay (reference value: 54153 +/- 8769 CFU); format: functional
[13] = tested on: Candida albicans; assay: Antimicrobial activity against antibiotic resistant Candida albicans clinical isolate 08030809 assessed as clone count at MIC after 10 mins by colony counting assay (reference value: 102 +/- 11 CFU); format: functional
[14] = tested on: Candida albicans; assay: Antimicrobial activity against antibiotic resistant Candida albicans clinical isolate 08030809 assessed as clone count at MIC after 30 mins by colony counting assay (reference value: 156 +/- 16 CFU); format: functional
[15] = tested on: Mus musculus; assay: (§4) Antiinflammatory activity in antibiotic resistant Candida albicans clinical isolate 08030809 induced mouse vaginitis model assessed as microabscess number in vaginal tissue at 20 ug administered as intravaginal instillation measured on day 6 by hematoxylin-eosin staining based microscopic method (reference value: 61); format: functional, Vagina
Outline: (§5)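 Mice given weekly subcutaneous estradiol valerate (0.5 mg in 0.1 mL vegetable oil) 72 h before infection. Infected intravaginally with 20 µL of 10^7 CFU/mL C. albicans 08030809. Intravaginal instillation of 20 µL daily for 16 days. Vaginal canals excised after lavage, formalin-fixed, paraffin-embedded, HE-stained. Microabscesses counted per high-power field over 6 fields per section, three independent experiments.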

[16] = tested on: Mus musculus; assay: Antiinflammatory activity in antibiotic resistant Candida albicans clinical isolate 08030809 induced mouse vaginitis model assessed as reduction in IL-6 secretion in vaginal tissue administered as intravaginal instillation measured on day 10 by ELISA; format: functional, organism-based; conditions: Vagina
Outline: (§6)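 Same estradiol-primed mouse model, infected intravaginally with C. albicans 08030809 and treated by intravaginal instillation (20 µL/mouse). Vaginal canals excised on day 10 of treatment and homogenised in 0.9% NaCl. Supernatant taken after 2,000 g for 15 min. TNF-α, IL-6, IL-1β and IL-10 measured by ELISA. Mean ± SE of three independent experiments; unpaired t-test versus vehicle.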

[17] = tested on: Candida albicans; assay: Antimicrobial activity against antibiotic resistant Candida albicans clinical isolate 08030809 assessed as clone count at 10 times MIC after 10 mins by colony counting assay (reference value: 102 +/- 11 CFU); format: functional
[18] = tested on: Mus musculus; assay: as §4, with “after 16 days” for “on day 6”; format: functional, Vagina; outline: as §5
[19] = tested on: Mus musculus; assay: Antiinflammatory activity in antibiotic resistant Candida albicans clinical isolate 08030809 induced mouse vaginitis model assessed as reduction in IL-6 secretion in vaginal tissue at 50 ug administered as intravaginal instillation measured on day 10 by ELISA; format: functional, Vagina; outline: as §6
[20] = tested on: Candida albicans; assay: Antimicrobial activity against antibiotic resistant Candida albicans clinical isolate 08030809 in mouse vaginitis model assessed as decrease in colony count in lavage liquid of vagina at 50 ug administered as intravaginal instillation measured on day 16; format: functional
[21] = tested on: Candida albicans; assay: Antimicrobial activity against antibiotic resistant Candida albicans clinical isolate 08030809 in mouse vaginitis model assessed as decrease in colony count in lavage liquid of vagina at 50 ug measured on day 1; format: functional
[22] = tested on: Candida albicans; assay: Effect on cell morphology in antibiotic resistant Candida albicans clinical isolate 08030809 assessed as cell membrane perforation at MIC to 2.5 times MIC after 30 mins by scanning electron microscopy; format: functional, organism-based
Outline: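 Exponential-phase C. albicans 08030809 was washed in PBS and resuspended in Sabouraud medium. Cells were treated 30 min at 37°C alongside a vehicle control. They were then fixed in 2.5% glutaraldehyde (4°C, 2 h) and 1% osmium tetroxide, dehydrated through graded ethanol, freeze-dried from tert-butanol, gold-coated and imaged by SEM. Images are typical of three experiments.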

H-VKRWKKWRWKWKKWV-NH2 showed an MIC [1] of 1.4 µg/mL, an MIC [2] of 2.79 µg/mL and an MIC [3] of 2.65 µg/mL. For the same substance, the Activity [4] was “Non-toxic”, the MIC [5] was 1.4 µg/mL and the HC10 ([6]; erythrocyte, 0.5 h) was over 320 µg/mL. For the same substance, the HC50 at 0.5 h ([6]; red blood cells) was over 320 µg/mL, the MIC [7] was 0.59 µg/mL and the MIC [8] was 9.38 µg/mL. The MIC [9] was 1.17 µg/mL, the Activity [10] was 0 CFU and the Activity [11] was 0 CFU. It also gave an Activity [12] of 0 CFU, an Activity [13] of 15 CFU and an Activity [14] of 0 CFU. The Activity [15] was 16, the Activity [16] was “Dose-dependent effect” and the Activity [17] was 4 CFU. The Activity [18] was under 3, the “inhibition (INH)” value [19] was 57% and the “inhibition (INH)” value [20] was 83%. The “inhibition (INH)” value [21] was 28% and the Activity [22] was “Active”.
